AHR activator = human AHR activation; P35869; 320,000 compounds, 2.5% hits; AHR-responsive luciferase reporter cells, luminescence; activation, % at 5 µM; in the data active = activation above about 47%;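 note: 0% = vehicle wells and 100% = reference agonist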
APOBEC3A inh = inhibitors of human APOBEC3A DNA deaminase; inhibition, % at 20 µM; recombinant A3A, FAM/TAMRA ssDNA deamination fluorescence; P31941; AID 493011; 330,000 compounds, 0.41% hits;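 active = at least 40% inhibition at 20 µM here, with at most 30% in a related deaminase screen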;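 note: plate controls were A3A with DMSO for no effect and wells lacking A3A enzyme for full effect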
Target sequence (P31941 whole entry, looked up): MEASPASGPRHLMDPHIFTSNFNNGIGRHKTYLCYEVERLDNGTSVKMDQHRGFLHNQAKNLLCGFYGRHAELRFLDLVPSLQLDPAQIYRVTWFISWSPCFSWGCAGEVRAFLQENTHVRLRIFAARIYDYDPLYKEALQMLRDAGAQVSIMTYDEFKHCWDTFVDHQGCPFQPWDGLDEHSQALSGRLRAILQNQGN
Arrestin-AP2 inh = human beta-arrestin and AP2 interaction inhibition; FITC-arrestin peptide / GST-AP2 beads, flow cytometry; AP2 beta2 appendage carries R879A mutation; inhibition, % at 10 µM; 340,000 compounds, 0.31% hits; AID 504490;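 active = inhibition above a set limit, near 3 SD of compounds lacking own fluorescence, cut at about 54% in these data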;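 note: plate controls were DMSO wells for no effect and 5 µM unlabelled arrestin peptide for full effect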
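Measured by: flow cytometry, FL1 (488/535 nm); Material: AP2 appendage R879A on GSH beads; Evaluation: percent response; Timing: pre-incubation 12 min, peptide binding 1 h, room temperature; Also added: 50 nM FITC-arrestin peptide; Medium: PBS with 0.05% Tween 20 and 0.1% BSA.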
PolyA inh = blocks polyadenylation in yeast reporter cells. activity score, % at 12 µM. 300,000 compounds, 0.02% hits. AID 1875. S. cerevisiae SKY197-pL101 polyadenylation reporter, beta-gal luminescence; efflux-impaired pdr1/pdr3 knockout yeast; score 100 = 6 SD above DMSO;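 active = lowest replicate activity score at least 50, where 100 means six control SD above control mean; inconclusive = lowest score under 50 but half or more replicates reach 50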;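 note: yeast exposed to compound for 9 h at 30 °C; higher score means more reporter readthrough which indicates perturbed polyadenylation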
UCH37 DUB inh = inhibitors of human deubiquitinating enzyme UCH37; AID 588478; purified proteasome/UCH37, Ub-AMC cleavage fluorescence; inhibition, % (test concentration not listed); 330,000 compounds, 0.33% hits; Q9Y5K5;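 active = mean inhibition over replicate wells above about 20%, limit read from the data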;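 note: 0% = compound-free wells with enzyme and 100% = wells lacking proteasome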
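Assay system: Proteasome-bound UCH37. Buffer or medium: pH 7.4 Tris-HCl (50 mM) with ovalbumin, ATP-MgCl2, DTT. Incubation: 30 min preincubation with enzyme, 25 min cleavage at room temperature. Measured by: fluorescence, ex 355 nm, em 460 nm. Read-out basis: percent inhibition. Control set: wells without proteasome as full block, compound-free enzyme plus substrate as uninhibited.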
A3G deaminase = inhibitors of human APOBEC3G DNA deaminase; AID 493012; 330,000 compounds, 0.28% hits; Q9HC16; inhibition, % at 20 µM; recombinant A3G, ssDNA deamination FAM/TAMRA fluorescence;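 active = inhibition of at least 40% at 20 µM, with no more than 30% in the related APOBEC3A deaminase screen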;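 note: plate controls were DMSO wells with A3G for no effect and wells lacking A3G enzyme for full effect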
Target sequence (Q9HC16 whole entry, looked up): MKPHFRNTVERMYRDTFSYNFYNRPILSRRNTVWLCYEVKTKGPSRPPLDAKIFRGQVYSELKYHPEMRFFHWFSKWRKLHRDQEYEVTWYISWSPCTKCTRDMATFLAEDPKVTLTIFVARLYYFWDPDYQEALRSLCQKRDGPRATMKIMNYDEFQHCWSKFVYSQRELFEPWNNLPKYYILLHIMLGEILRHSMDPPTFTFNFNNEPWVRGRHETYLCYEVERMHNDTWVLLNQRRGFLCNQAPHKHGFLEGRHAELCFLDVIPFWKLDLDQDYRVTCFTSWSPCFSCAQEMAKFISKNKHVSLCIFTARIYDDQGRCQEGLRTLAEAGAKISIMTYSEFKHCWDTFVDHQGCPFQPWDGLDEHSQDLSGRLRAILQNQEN
Active calls of the source: *. Sampled rows, rich in hits. Any-hit rate of the full collection: about 3.4%.

`CCc1nc(NCc2cccnc2)c2oc3ccccc3c2n1` gave AHR activator 64*, APOBEC3A inh -4, Arrestin-AP2 inh 19, PolyA inh -11, UCH37 DUB inh 2 and A3G deaminase -5.
`COCc1c(C#N)c(NCCc2ccccc2)nc(C)c1[N+](=O)[O-]` gave AHR activator 78*, APOBEC3A inh -6, PolyA inh -23, UCH37 DUB inh 2 and A3G deaminase -9.
For Cc1sc(NC(=O)Cc2ccc3c(c2)OCO3)nc1-c1ccc2c(c1)CCN2C(=O)c1cccc(F)c1 the results were AHR activator 73*, APOBEC3A inh 7, Arrestin-AP2 inh 30, PolyA inh 10, UCH37 DUB inh 0 and A3G deaminase -3.
CC(=O)Nc1sc(N/N=C\c2ccccc2Cl)nc1-c1cccs1 was read as AHR activator 59*, APOBEC3A inh 4, Arrestin-AP2 inh 0, PolyA inh 3 and A3G deaminase 3.
`Cc1cc(C)n2nc(SCC(=O)NN=Cc3ccc(F)cc3)nc2n1` gave UCH37 DUB inh 1.
`COc1cc(C=NNc2ccc3ccccc3c2)ccc1OC(=O)c1ccco1` gave UCH37 DUB inh -18.
For CCCCn1c(/C=N/Nc2nc3ccccc3[nH]2)nc2ccccc21 the results were AHR activator 73*, APOBEC3A inh 1, Arrestin-AP2 inh 10, PolyA inh -45 and A3G deaminase 3.
`CCCOC(=O)C1=C(C)N(C)C(=O)NC1c1cc2c(cc1[N+](=O)[O-])OCO2` (stereo not drawn) gave AHR activator 60*, APOBEC3A inh 8, Arrestin-AP2 inh 20, PolyA inh -4, UCH37 DUB inh -27 and A3G deaminase 12.
`CC(=NNC(=O)c1cc(-c2ccncc2)nc2ccccc12)c1ccc(OC(F)F)cc1` gave UCH37 DUB inh -2.
O=C(Nc1ccccc1)NC1CCS(=O)(=O)C1 (stereo not drawn) was read as AHR activator 2, APOBEC3A inh 4, Arrestin-AP2 inh 13, PolyA inh 13, UCH37 DUB inh 1 and A3G deaminase -2.
For CCN(CC)c1nc(N)c2c(N)n(-c3ccccc3C)c(=S)c(C#N)c2c1C#N the results were AHR activator 2, APOBEC3A inh -5, Arrestin-AP2 inh -27, PolyA inh 14, UCH37 DUB inh 21* and A3G deaminase -6.
For OCCNc1nc(Nc2ccccc2)nc(Nc2ccccc2)n1 the results were AHR activator 48*, APOBEC3A inh 2, Arrestin-AP2 inh 38, PolyA inh -6, UCH37 DUB inh 3 and A3G deaminase -4.
Screening CCOc1ccc(C2c3[nH]c4ccccc4c3CCN2C(=O)Cn2cncn2)cc1 (stereo not drawn) returned AHR activator 68*, APOBEC3A inh 2, Arrestin-AP2 inh -10, PolyA inh -6, UCH37 DUB inh 0 and A3G deaminase -1.
CCc1ccc(/C=N/Nc2ncnc3nc[nH]c23)cc1 was read as AHR activator 45, APOBEC3A inh 4, Arrestin-AP2 inh 14, PolyA inh 2 and A3G deaminase 2.
Cc1ccc(C=NNC(=O)CSc2nc3ccccc3n2Cc2ccccc2)o1 was read as UCH37 DUB inh 2.
CC(=O)N(C(C)=O)c1nc(-c2ccccc2)cn1/N=C/c1cccc([N+](=O)[O-])c1 was read as AHR activator 49*, APOBEC3A inh -2, Arrestin-AP2 inh 0, PolyA inh -30 and A3G deaminase -11.
For O=C(NCCc1ccc(C(F)(F)F)cc1)C1COc2ccccc2O1 (stereo not drawn) the results were AHR activator 2, APOBEC3A inh -3, Arrestin-AP2 inh 3, PolyA inh 2, UCH37 DUB inh 5 and A3G deaminase 12.
Screening Cn1c(=O)c2ncn(CC(=O)NN=Cc3ccco3)c2n(C)c1=O returned UCH37 DUB inh 0.
For CC1(C)S/C(=N/N=Cc2cccs2)NC1=O the results were UCH37 DUB inh 13.
For O=C(Cc1ccc(F)cc1)N1CCC(CC2CC(c3ccc(Cl)cc3)=NO2)(C(=O)NCC2CCCCC2)CC1 (stereo not drawn) the results were AHR activator -3, APOBEC3A inh -1, Arrestin-AP2 inh 12, PolyA inh -13, UCH37 DUB inh 39* and A3G deaminase -14.
Screening CN(c1ccc(C(=O)Nc2cccc(O)c2)cc1)S(=O)(=O)c1ccccc1 returned AHR activator 1, APOBEC3A inh -6, Arrestin-AP2 inh -9, PolyA inh -7, UCH37 DUB inh -2 and A3G deaminase -7.
Cn1cc(/C=C2\SC(=S)N(NC(=O)c3ccccc3)C2=O)c2ccccc21 was read as AHR activator 21, Arrestin-AP2 inh -5, PolyA inh -11 and UCH37 DUB inh 5.
COCc1cc(C)nc(SCc2nc3ccccc3c(=O)[nH]2)c1C#N was read as AHR activator 34, APOBEC3A inh 3, Arrestin-AP2 inh 19, PolyA inh 29, UCH37 DUB inh -2 and A3G deaminase -5.
Screening C/C(=N\Nc1ccc(F)cc1F)c1ccc(Br)s1 returned AHR activator 54*, APOBEC3A inh 5, Arrestin-AP2 inh -6, PolyA inh -9 and A3G deaminase 0.
`Cc1ccc(NC(=O)CCC(=O)NNC(=O)COc2ccc([N+](=O)[O-])cc2)cc1C` gave AHR activator 53*, APOBEC3A inh 0, Arrestin-AP2 inh 37, PolyA inh 5, UCH37 DUB inh 1 and A3G deaminase 0.
Cc1ccc(C(=O)ON=C2CC3CCC2(C)[C@@]3(C)CBr)cc1 (stereo partly drawn) was read as UCH37 DUB inh 2.
`CC12CCC(=O)N1C(C(=O)OCC(=O)Nc1cc(S(=O)(=O)N3CCCCC3)ccc1Cl)CS2` (stereo not drawn) gave AHR activator -1, APOBEC3A inh 0, Arrestin-AP2 inh -2, PolyA inh -14, UCH37 DUB inh 1 and A3G deaminase -4.
For O=[N+]([O-])c1ccccc1Nc1nc(-c2cccnc2)cs1 the results were AHR activator 52*, APOBEC3A inh -5, Arrestin-AP2 inh -6, PolyA inh -7, UCH37 DUB inh 6 and A3G deaminase -2.
CC(=NNC(=O)Cn1nc(C)c([N+](=O)[O-])c1C)c1ccco1 was read as UCH37 DUB inh 6.
Screening COc1ccc(Nc2ncnc3sccc23)cc1 returned AHR activator 10, APOBEC3A inh -1, Arrestin-AP2 inh -5, PolyA inh -2, UCH37 DUB inh 2 and A3G deaminase -7.
O=C(CCCOc1ccc(Cl)cc1Cl)NN=Cc1ccccc1O was read as UCH37 DUB inh -1.
`COc1cc2c(cc1NC(=O)C(C)Sc1cccc[n+]1[O-])oc1ccccc12` (stereo not drawn) gave AHR activator 99*, APOBEC3A inh -5, Arrestin-AP2 inh -12, PolyA inh -4 and A3G deaminase -9.
O=C(Nc1ccc(O)c(-c2nc3ccccc3s2)c1)c1cc(=O)c2ccccc2o1 was read as AHR activator 2, APOBEC3A inh -2, Arrestin-AP2 inh 19, PolyA inh 15 and A3G deaminase -3.

High-throughput results: PubChem, several laboratories
